Calls of active or inactive are those of the source. No cut-off for these calls is given here.
Columns and labels:
[1] = target: T1, Induced myeloid leukemia cell differentiation protein Mcl-1 (Homo sapiens, UniProt Q07820); assay: biochemical
[2] = target: T1, Induced myeloid leukemia cell differentiation protein Mcl-1; assay: Reversible binding affinity to PEST and transmembrane regions lacking N-terminal His6/MBP-tagged human MCl1 (172 to 327 residues) expressed in Escherichia coli Rosetta2(2DE3) pLysS cells at 50 uM measured for 300 secs by bio-layer interferometry
[3] = target: T1, Induced myeloid leukemia cell differentiation protein Mcl-1; assay: Binding affinity to PEST and transmembrane regions lacking N-terminal His6/MBP-tagged human MCl1 (172 to 327 residues) expressed in Escherichia coli Rosetta2(2DE3) pLysS cells assesed as inhibition of protein interaction with carboxyfluorescein-labeled 26-mer Noxa peptide at 15 nM to 250 uM by fluorescence polarization assay in presence of CHAPS
In short: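 Competition fluorescence polarization assay measuring displacement of a […] cognate (Noxa) peptide from Mcl-1. Polarization was read across a dose series of test compound. Buffer contained 0.1% CHAPS to rule out compound aggregation. Ki values were derived from the competition data.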

T1 sequence (Q07820 whole entry, the tested form may be a part): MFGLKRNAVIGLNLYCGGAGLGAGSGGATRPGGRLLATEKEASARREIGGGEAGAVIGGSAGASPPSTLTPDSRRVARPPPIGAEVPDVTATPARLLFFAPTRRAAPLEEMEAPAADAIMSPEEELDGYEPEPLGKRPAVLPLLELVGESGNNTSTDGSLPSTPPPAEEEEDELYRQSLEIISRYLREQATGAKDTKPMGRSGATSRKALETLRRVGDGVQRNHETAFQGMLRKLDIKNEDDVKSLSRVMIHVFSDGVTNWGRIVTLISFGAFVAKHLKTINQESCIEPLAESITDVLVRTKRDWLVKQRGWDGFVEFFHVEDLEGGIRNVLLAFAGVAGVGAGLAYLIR

Row | Structure (SMILES) | Ki [1] | also measured
1 | COc1ccc(C(=O)/C=C/c2cc(F)c(O)c(Cl)c2)c(OC)c1OC | 3 µM | 
2 | COc1cc2oc(-c3ccccc3[N+](=O)[O-])cc(=O)c2c(OC)c1OC | > 50 µM | 
3 | COc1ccc(C(=O)/C=C/c2ccc(O)cc2)cc1 | > 50 µM | 
4 | C[C@@]12CC[C@@H]3[C@H](CCC4=CC(=O)CC[C@H]43)[C@H]1CC[C@H]2OC1(O)C(=O)c2ccccc2C1=O | 12 µM | Activity [2]: Active; inhibition [3]: Active
5 | O=C(/C=C/c1ccncc1)c1ccc(O)cc1 | > 50 µM | 
6 | O=C(/C=C/c1ccc(O)cc1)c1ccc2c(c1)CCO2 | > 50 µM | 
7 | O=C(/C=C/c1cc(F)c(O)c(F)c1)c1ccc2c(c1)CCO2 | > 50 µM | 
8 | COc1ccc(C(=O)/C=C/c2cc(Cl)c(O)c(OC)c2)cc1 | 10 µM | 
9 | COc1ccc(C(=O)/C=C/c2ccncc2)c(O)c1 | > 50 µM | 
10 | COc1cc2oc(-c3ccc(C(F)(F)F)cc3)cc(=O)c2c(OC)c1OC | > 50 µM | 
11 | COc1cc(O)c(C(=O)/C=C/c2ccc(O)c(OC)c2)c(OC)c1 | 21 µM | Activity [2]: Active; inhibition of Noxa peptide binding (active/inactive call) [3]: Active
12 | COc1cc(C(=O)/C=C/c2ccc(C(F)(F)F)cc2)c(O)c(OC)c1OC | > 50 µM | 
13 | COc1cc2oc(-c3ccc(N)cc3)cc(=O)c2c(OC)c1OC | > 50 µM | 
14 | COc1cc2oc(-c3ccccc3N)cc(=O)c2c(OC)c1OC | > 50 µM | 
15 | COc1cc(C(=O)/C=C/c2ccc([N+](=O)[O-])cc2)c(O)c(OC)c1OC | > 50 µM | 
16 | COc1cc(C(=O)/C=C/c2ccc(O)cc2)c(O)c(OC)c1OC | 40 µM | 

Row | Structure (SMILES) | Ki [1] | also measured
17 | COc1cc(/C=C/C(=O)c2ccc(OC)c(OC)c2OC)cc(Cl)c1O | 2 µM | 
18 | COc1cc(O)c(C(=O)/C=C/c2ccc([N+](=O)[O-])cc2)c(OC)c1OC | > 50 µM | 
19 | COc1ccc(/C=C/C(=O)c2ccc(O)cc2)c(O)c1 | > 50 µM | 
20 | COc1cc(O)c(C(=O)/C=C/c2ccccc2[N+](=O)[O-])c(OC)c1OC | > 50 µM | 
21 | COc1cc(C(=O)/C=C/c2ccc3c(c2)OCO3)c(O)c(OC)c1OC | > 50 µM | 
22 | O=C(/C=C/c1cc(F)c(O)c(Cl)c1)c1ccncc1 | > 50 µM | 
23 | COc1ccc(/C=C/C(=O)c2ccc(O)cc2)cc1 | > 50 µM | 
24 | Cc1c(/C=N/N2C=Nc3c([nH]c4ccccc34)C2)c(=O)oc2c3c4c(cc12)CCCN4CCC3 |  | Activity [2]: Active; inhibition of Noxa peptide binding (active/inactive call) [3]: Active
25 | COc1ccc(C(=O)/C=C/c2ccc(O)c(F)c2)c(OC)c1OC | 28 µM | 
26 | COc1ccc(/C=C/C(=O)c2cc(OC)c(OC)c(OC)c2O)cc1 | > 50 µM | 
27 | COc1cc(O)c(C(=O)/C=C/c2ccc(C(F)(F)F)cc2)c(OC)c1OC | > 50 µM | 
28 | O=C(/C=C/c1ccc(O)c(F)c1)c1ccc2c(c1)CCO2 | > 50 µM | 
29 | c1cc2c(cc1[C@H]1OC[C@H]3[C@H]1CO[C@H]3c1ccc3c(c1)OCO3)OCO2 | 7 µM | Activity [2]: Active; inhibition of Noxa peptide binding (active/inactive call) [3]: Active
30 | COc1ccc(C(=O)/C=C/c2cc(F)c(O)c(Cl)c2)cc1 | 7 µM | 
31 | COc1ccc(C(=O)/C=C/c2cccc(F)c2O)cc1 | 20 µM | 

Source: ChEMBL document CHEMBL3813679, “DARC: Mapping Surface Topography by Ray-Casting for Effective Virtual Screening at Protein Interaction Sites” (J Med Chem, 2016)
